Measurements taken from ChEMBL document CHEMBL1138529, “Efficacy, pharmacokinetics, and metabolism of tetrahydroquinoline inhibitors of Plasmodium falciparum protein farnesyltransferase” (Antimicrob Agents Chemother, 2007).

Key:
[1] = Permeability from apical to basolateral side in human Caco-2 cells; format: ADME, cell-based; conditions: read-out: permeability
[2] = Inhibition of Plasmodium falciparum protein farnesyltransferase by SPA method
[3] = test system: Plasmodium falciparum; test: Antiplasmodial activity against Plasmodium falciparum by [3H]hypoxanthine uptake; format: functional; conditions: read-out: ED50 (the source's name)
Procedure, shortened: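 Asynchronous P. falciparum (3D7 or K1) in RPMI 1640 with 20% heat-inactivated human A+ plasma, 0.5% parasitemia and 0.5% hematocrit; compound serially diluted, top final 5 μM, 48 h at 37°C under 5% CO2/5% O2/90% N2, then [8-3H]hypoxanthine 0.3 μCi added for 24 h.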

[4] = test system: Mus musculus; test: Toxicity in BALB/c mouse at 50 mg/kg, po; format: organism-based; parameters: dose 50 mg/kg, route oral; conditions: in vivo
[5] = test system: Rattus norvegicus; test: Toxicity in Sprague-Dawley rat at 50 mg/kg, po; format: organism-based; parameters: dose 50 mg/kg, route oral; conditions: in vivo
Procedure, shortened: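 Female Sprague-Dawley rats, 10-12 weeks, three per group. 50 mg/kg oral gavage in 3% EtOH-7% Tween 80-90% normal saline. Saphenous vein plasma sampled over time, and animals observed for adverse reactions.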

[6] = Permeability from basolateral to apical side in human Caco-2 cells; format: ADME, cell-based; conditions: read-out: permeability
Procedure, shortened: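 Caco-2 clone TC7 grown on laminin-coated porous inserts and used 19-21 days after seeding; integrity checked by TEER and [3H]mannitol flux. Monolayers equilibrated 30 min at 37°C in HBSS/5 mM HEPES pH 7.4. Compound at 50 μM final added to basolateral donor side. Apical receiver sampled at 60 min, 37°C with shaking; LC/MS; Papp calculated from 60-min concentrations.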

[7] = test system: Mus musculus; test: Plasma concentration in BALB/c mouse at 50 mg/kg, po; format: ADME, organism-based; parameters: dose 50 mg/kg, route oral; conditions: in vivo
Procedure, shortened: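 Female BALB/c mice, 8-10 weeks, three per group. Single 50 mg/kg oral gavage in 3% EtOH-7% Tween 80-90% normal saline. Plasma collected by tail bleed at set times, frozen at −20°C, acetonitrile-extracted with internal standard, quantified by LC/MS.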

SMILES	Papp A→B [1]	IC50 [2]	EC50 [3]	Activity [4]	Activity [5]	Papp B→A [6]	concentration [7]
CCNC(=O)N1CCC(CN(C2Cc3cc(C#N)ccc3N(Cc3cncn3C)C2)S(=O)(=O)c2ccccn2)CC1 (stereo unspecified)	6 nm/s	0.8 nM	13 nM	Non-toxic	Non-toxic		
CC(C)NCC(O)COc1cccc2ccccc12 (stereo unspecified) [PROPRANOLOL]	289 nm/s					834 nm/s	
Cn1cncc1CN1CC(N(CC2CCN(C(=O)CNC(=O)OC(C)(C)C)CC2)S(=O)(=O)c2ccccn2)Cc2cc(C#N)ccc21 (stereo unspecified)	5 nm/s	0.6 nM	18 nM	Non-toxic	Non-toxic		
Cn1cncc1CN1CC(N(CC2CCN(S(C)(=O)=O)CC2)S(=O)(=O)c2ccccn2)Cc2cc(C#N)ccc21 (stereo unspecified)	1 nm/s	0.5 nM	62 nM	Non-toxic	Non-toxic		
CC[C@]1(O)C[C@@H]2CN(CCc3c([nH]c4ccccc34)[C@@](C(=O)OC)(c3cc4c(cc3OC)N(C)[C@H]3[C@@](O)(C(=O)OC)[C@H](OC(C)=O)[C@]5(CC)C=CCN6CC[C@]43[C@@H]65)C2)C1 [VINBLASTINE]	1 nm/s					419 nm/s	
Cn1cncc1CN1CC(N(CC2CCN(C(=O)c3ccc(Cl)cc3)CC2)S(=O)(=O)c2ccccn2)Cc2cc(C#N)ccc21 (stereo unspecified)	5 nm/s	0.6 nM	18 nM	Non-toxic	Non-toxic		
Cn1cncc1CN1CC(N(CC2CCN(C(=O)c3cccs3)CC2)S(=O)(=O)c2ccccn2)Cc2cc(C#N)ccc21 (stereo unspecified)	5 nm/s	0.6 nM	18 nM	Non-toxic	Non-toxic		
Cc1noc(C)c1CN(C1Cc2cc(C#N)ccc2N(Cc2cncn2C)C1)S(=O)(=O)c1ccccn1 (stereo unspecified)	80 nm/s			Non-toxic		671 nm/s	15 µM
Cn1cncc1CN1CC(N(CC2CCN(C(=O)C3CCCC3)CC2)S(=O)(=O)c2ccccn2)Cc2cc(C#N)ccc21 (stereo unspecified)	5 nm/s	0.6 nM	18 nM	Non-toxic	Non-toxic		
Cn1cnc(S(=O)(=O)N(Cc2cccc(-n3cccc3)c2)C2Cc3cc(C#N)ccc3N(Cc3cncn3C)C2)c1 (stereo unspecified)	2 nm/s			Non-toxic		521 nm/s	1.1 µM
Cn1cncc1CN1CC(N(CC2CCN(C(=O)c3ccco3)CC2)S(=O)(=O)c2ccccn2)Cc2cc(C#N)ccc21 (stereo unspecified)	5 nm/s	0.6 nM	18 nM	Non-toxic	Non-toxic		
Cn1cncc1CN1CC(N(CC2CCN(S(=O)(=O)c3ccccc3)CC2)S(=O)(=O)c2ccccn2)Cc2cc(C#N)ccc21 (stereo unspecified)	1 nm/s	0.5 nM	62 nM	Non-toxic	Non-toxic		
Cn1cnc(S(=O)(=O)N(CCn2cccc2)C2Cc3cc(C#N)ccc3N(Cc3cncn3C)C2)c1 (stereo unspecified)	3 nm/s			Non-toxic		530 nm/s	0.8 µM
CC(C)C(=O)N1CCC(CN(C2Cc3cc(C#N)ccc3N(Cc3cncn3C)C2)S(=O)(=O)c2ccccn2)CC1 (stereo unspecified)	5 nm/s	0.6 nM	14 nM	Non-toxic	Non-toxic		
Cn1cncc1CN1CC(N(CC(=O)NC(C)(C)C)S(=O)(=O)c2ccncc2)Cc2cc(C#N)ccc21 (stereo unspecified)		> 50 nM	> 5 nM				
C=C(C)C(=O)N1CCC(CN(C2Cc3cc(C#N)ccc3N(Cc3cncn3C)C2)S(=O)(=O)c2ccccn2)CC1 (stereo unspecified)	5 nm/s	0.6 nM	18 nM	Non-toxic	Non-toxic		
Cn1cncc1CN1CC(N(CC2CCN(C(=O)C3CC3)CC2)S(=O)(=O)c2ccccn2)Cc2cc(C#N)ccc21 (stereo unspecified)	5 nm/s	0.6 nM	18 nM	Non-toxic	Non-toxic		
CCC(=O)N1CCC(CN(C2Cc3cc(C#N)ccc3N(Cc3cncn3C)C2)S(=O)(=O)c2ccccn2)CC1 (stereo unspecified)	5 nm/s	0.6 nM	13 nM	Non-toxic	Non-toxic		
Cn1cncc1CN1CC(N(CC2CCN(C(=O)CC(C)(C)C)CC2)S(=O)(=O)c2ccccn2)Cc2cc(C#N)ccc21 (stereo unspecified)	5 nm/s	0.6 nM	16 nM	Non-toxic	Non-toxic		
Cn1cncc1CN1CC(N(Cc2cccc(-n3cccc3)c2)S(=O)(=O)c2ccccn2)Cc2cc(C#N)ccc21 (stereo unspecified)	23 nm/s			Non-toxic		121 nm/s	9.8 µM

SMILES	Papp A→B [1]	IC50 [2]	EC50 [3]	Activity [4]	Activity [5]	Papp B→A [6]	concentration [7]
Cn1cncc1CN1CC(N(CC2CCN(C(=O)NC(C)(C)C)CC2)S(=O)(=O)c2ccccn2)Cc2cc(C#N)ccc21 (stereo unspecified)	6 nm/s	0.8 nM	13 nM	Non-toxic	Non-toxic		
Cn1cncc1CN1CC(N(CC2CCN(C(=O)Nc3ccc(Br)cc3)CC2)S(=O)(=O)c2ccccn2)Cc2cc(C#N)ccc21 (stereo unspecified)	6 nm/s	0.8 nM	13 nM	Non-toxic	Non-toxic		
Cn1cncc1CN1CC(N(CC(=O)NC(C)(C)C)S(=O)(=O)c2cccnc2)Cc2cc(C#N)ccc21 (stereo unspecified)		10 nM	2.7 nM				
CN(C)C(=O)N1CCC(CN(C2Cc3cc(C#N)ccc3N(Cc3cncn3C)C2)S(=O)(=O)c2ccccn2)CC1 (stereo unspecified)	6 nm/s	0.8 nM	13 nM	Non-toxic	Non-toxic		
CCS(=O)(=O)N1CCC(CN(C2Cc3cc(C#N)ccc3N(Cc3cncn3C)C2)S(=O)(=O)c2ccccn2)CC1 (stereo unspecified)	1 nm/s	0.5 nM	62 nM	Non-toxic	Non-toxic		
CNC(=C[N+](=O)[O-])NCCSCc1ccc(CN(C)C)o1 [RANITIDINE]	3 nm/s					56 nm/s	
Cn1cncc1CN1CC(N(Cc2ccc(S(C)(=O)=O)cc2)S(=O)(=O)c2ccccn2)Cc2cc(C#N)ccc21 (stereo unspecified)	2 nm/s			Non-toxic		501 nm/s	0.15 µM
CC(C)S(=O)(=O)N1CCC(CN(C2Cc3cc(C#N)ccc3N(Cc3cncn3C)C2)S(=O)(=O)c2ccccn2)CC1 (stereo unspecified)	1 nm/s	0.5 nM	62 nM	Non-toxic	Non-toxic		
Cn1cncc1CN1CC(N(Cc2ccccn2)S(=O)(=O)c2ccccn2)Cc2cc(C#N)ccc21 (stereo unspecified)	16 nm/s			Non-toxic		733 nm/s	5.7 µM
Cn1cncc1CN1CC(N(CC2CCN(C(=O)N3CCCC3)CC2)S(=O)(=O)c2ccccn2)Cc2cc(C#N)ccc21 (stereo unspecified)	6 nm/s	0.8 nM	13 nM	Non-toxic	Non-toxic		
Cn1cnc(S(=O)(=O)N2CCC(CN(C3Cc4cc(C#N)ccc4N(Cc4cncn4C)C3)S(=O)(=O)c3ccccn3)CC2)c1 (stereo unspecified)	1 nm/s	0.5 nM	62 nM	Non-toxic	Non-toxic		
Cn1cncc1CN1CC(N(CC(=O)NC(C)(C)C)S(=O)(=O)c2ccccn2)Cc2cc(C#N)ccc21 (stereo unspecified)		1 nM	85 nM				
CC(C)NC(=O)N1CCC(CN(C2Cc3cc(C#N)ccc3N(Cc3cncn3C)C2)S(=O)(=O)c2ccccn2)CC1 (stereo unspecified)	6 nm/s	0.8 nM	13 nM	Non-toxic	Non-toxic		
CC(=O)N1CCC(CN(C2Cc3cc(C#N)ccc3N(Cc3cncn3C)C2)S(=O)(=O)c2ccccn2)CC1 (stereo unspecified)	5 nm/s	0.6 nM	12 nM	Non-toxic	Non-toxic		
Cn1cncc1CN1CC(N(CC2CCN(C(=O)C(C)(C)C)CC2)S(=O)(=O)c2ccccn2)Cc2cc(C#N)ccc21 (stereo unspecified)	5 nm/s	0.6 nM	15 nM	Non-toxic	Non-toxic		
Cn1cncc1CN1CC(N(CC2CCN(C(=O)c3ccccc3)CC2)S(=O)(=O)c2ccccn2)Cc2cc(C#N)ccc21 (stereo unspecified)	5 nm/s	0.6 nM	18 nM	Non-toxic	Non-toxic		
Cn1cncc1CN1CC(N(CC2CCN(C(=O)N3CCCCC3)CC2)S(=O)(=O)c2ccccn2)Cc2cc(C#N)ccc21 (stereo unspecified)	6 nm/s	0.8 nM	13 nM	Non-toxic	Non-toxic		
CCCC(=O)N1CCC(CN(C2Cc3cc(C#N)ccc3N(Cc3cncn3C)C2)S(=O)(=O)c2ccccn2)CC1 (stereo unspecified)	5 nm/s	0.6 nM	17 nM	Non-toxic	Non-toxic		
Cn1cncc1CN1CC(N(CC2CCN(C(=O)CC(F)(F)F)CC2)S(=O)(=O)c2ccccn2)Cc2cc(C#N)ccc21 (stereo unspecified)	5 nm/s	0.6 nM	18 nM	Non-toxic	Non-toxic		
